7 compounds from ChEMBL document CHEMBL4118103, “Synthesis and Bioactivity Investigation of the Individual Components of Cyclic Lipopeptide Antibiotics” (J Med Chem, 2018) can be followed below.

≈ marks a conversion by molar mass, not a printed value. Bridge positions count the residues as written; N and C are the ends. Square brackets hold non-standard residues; d marks the D form. Peptide text beside a SMILES is read from it. * marks the point of attachment. Octanoyl(7-Me) = CC(C)CCCCCC(=O)*; X1 = CC[C@H](C)CCCCC(=O)*; dDab = NCC[C@@H](N)C(=O)O; Heptanoyl = CCCCCCC(=O)*; Dab = NCC[C@H](N)C(=O)O; Nva = CCC[C@H](N)C(=O)O

The subject of one data set is Pseudomonas aeruginosa. Description: Antibacterial activity against Pseudomonas aeruginosa ATCC 27853 after 18 hrs by agar dilution method. The data set is classed as functional. The essentials: (§1)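 Serial two-fold agar dilution per CLSI; bacteria cultured in Mueller-Hinton broth, inoculum about 10^4 cfu/spot; final concentrations 0.03-128 µg/mL; plates incubated 35 °C for 18 h. MIC = lowest concentration preventing visible growth; representative of at least two independent experiments, a third run when the two disagreed.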

The test system of another data set is Acinetobacter baumannii. Description: Antibacterial activity against Acinetobacter baumannii ATCC 19606 after 18 hrs by agar dilution method. The data set is classed as functional. The gist of the method:
as §1
(In general: In agar dilution the substance is mixed into plates at graded concentrations.)

Data set [1] deals with Escherichia coli. Description: Antibacterial activity against extended-spectrum beta-lactamase producing Escherichia coli isolate 14-11 after 18 hrs by agar dilution method. The class given is functional. The gist of the method:
as §1

Data set [2] can be described thus: Cytotoxicity against African green monkey Vero cells after 72 hrs by MTT assay. The class given is cell-based. The conditions noted are these: chlorocebus sabaeus, Vero cells. The gist of the method: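 Vero cells seeded at 2x10^3 cells/well, incubated 24 h at 37 °C, 5% CO2, then exposed to compound 72 h; MTT added for 2 h, medium removed, formazan dissolved in DMSO, absorbance read at 570 nm. Viability relative to untreated cells (100%); CC50 as mean ± SD of three independent experiments, each in triplicate.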
A general note: Formazan colour is commonly taken as a measure of viable cells.

Data set [3] relates to Escherichia coli. The data set can be described thus: Antibacterial activity against Escherichia coli ATCC 25922 after 18 hrs by agar dilution method. The data set is classed as functional. The gist of the method:
as §1

For data set [4], the system named is Klebsiella pneumoniae. Description: Antibacterial activity against NDM-1 producing Klebsiella pneumoniae ATCC BAA-2146 after 18 hrs by agar dilution method. The class given is functional. The gist of the method:
as §1

Data set [5] relates to Klebsiella pneumoniae. The data set can be described thus: Antibacterial activity against extended-spectrum beta-lactamase producing Klebsiella pneumoniae 700603 after 18 hrs by agar dilution method. The data set is classed as functional. The essentials: as §1
Where [6] appears, read: ATCC 19606 = CIP 70.34 = JCM 6841, 18 h.
Setting [7] is: Klebsiella pneumoniae, 700603, 18 h.

Turning to `CC[C@H](C)CCCCC(=O)N[C@@H](CCN)C(=O)N[C@H](C(=O)N[C@H](CCN)C(=O)N[C@H]1CCNC(=O)[C@H]([C@@H](C)O)NC(=O)[C@H](CCN)NC(=O)[C@H](CCN)NC(=O)[C@H]([C@@H](C)O)NC(=O)[C@@H](CC(C)C)NC(=O)[C@H](CCN)NC1=O)[C@@H](C)O` (X1-[Dab]T[dDab][Dab][Dab][dL]T[Dab][Dab]T; lactam 4-C), the MIC (as a rule, the least concentration at which growth counts as inhibited) against Pseudomonas aeruginosa (ATCC 27853, 18 h) was 1 µg/mL (≈ 0.864 µM); against Acinetobacter baumannii (setting [6]), 1 µg/mL (≈ 0.864 µM); in the data set on Escherichia coli [1] (isolate 14-11, 18 h), 1 µg/mL (≈ 0.864 µM); in the data set on Escherichia coli [3] (ATCC 25922, 18 h) it was 0.5 µg/mL (≈ 0.432 µM); against Klebsiella pneumoniae [4] (ATCC BAA-2146, 18 h), 1 µg/mL (≈ 0.864 µM); in the data set with Klebsiella pneumoniae [5] (setting [7]) it was 1 µg/mL (≈ 0.864 µM). For the same compound, in data set [2], the CC50 (commonly the concentration at which the toxic effect on the cells reaches its halfway point) at 72 h stood at 145 µg/mL (≈ 125 µM).

Turning to `CC(C)CCCCCC(=O)N[C@@H](CCN)C(=O)N[C@H](C(=O)N[C@@H](CCN)C(=O)N[C@H]1CCNC(=O)[C@H]([C@@H](C)O)NC(=O)[C@H](CCN)NC(=O)[C@H](CCN)NC(=O)[C@H](CC(C)C)NC(=O)[C@@H](CC(C)C)NC(=O)[C@H](CCN)NC1=O)[C@@H](C)O` ({Octanoyl(7-Me)}-[Dab]T[Dab][Dab][Dab][dL]L[Dab][Dab]T; lactam 4-C), the MIC with Pseudomonas aeruginosa (ATCC 27853, 18 h) came to 2 µg/mL (≈ 1.71 µM); in the data set on Acinetobacter baumannii (setting [6]), 1 µg/mL (≈ 0.855 µM); with Escherichia coli [1] (isolate 14-11, 18 h), 1 µg/mL (≈ 0.855 µM); against Escherichia coli [3] (ATCC 25922, 18 h), 1 µg/mL (≈ 0.855 µM); against Klebsiella pneumoniae [4] (ATCC BAA-2146, 18 h), 1 µg/mL (≈ 0.855 µM); against Klebsiella pneumoniae [5] (setting [7]), 1 µg/mL (≈ 0.855 µM). The compound also returned a CC50 at 72 h in data set [2] of 87 µg/mL (≈ 74.4 µM).

On to `CCC[C@@H]1NC(=O)[C@@H](CC(C)C)NC(=O)[C@H](CCN)NC(=O)[C@@H](NC(=O)[C@H](CCN)NC(=O)[C@@H](NC(=O)[C@H](CCN)NC(=O)CCCC[C@@H](C)CC)[C@@H](C)O)CCNC(=O)[C@H]([C@@H](C)O)NC(=O)[C@H](CCN)NC(=O)[C@H](CCN)NC1=O` (X1-[Dab]T[Dab][Dab][Dab][dL][Nva][Dab][Dab]T; lactam 4-C), for which the MIC in the data set with Pseudomonas aeruginosa (ATCC 27853, 18 h) turned out to be 1 µg/mL (≈ 0.865 µM); with Acinetobacter baumannii (setting [6]) it was 1 µg/mL (≈ 0.865 µM); in the data set on Escherichia coli [1] (isolate 14-11, 18 h), 1 µg/mL (≈ 0.865 µM); in the data set on Escherichia coli [3] (ATCC 25922, 18 h), 1 µg/mL (≈ 0.865 µM); with Klebsiella pneumoniae [4] (ATCC BAA-2146, 18 h), 1 µg/mL (≈ 0.865 µM); in the data set on Klebsiella pneumoniae [5] (setting [7]) it was 2 µg/mL (≈ 1.73 µM). The same compound had a CC50 at 72 h in data set [2] of 109 µg/mL (≈ 94.3 µM).

For the compound `CCCCCCC(=O)N[C@@H](CCN)C(=O)N[C@H](C(=O)N[C@@H](CCN)C(=O)N[C@H]1CCNC(=O)[C@H]([C@@H](C)O)NC(=O)[C@H](CCN)NC(=O)[C@H](CCN)NC(=O)[C@H](CC(C)C)NC(=O)[C@@H](Cc2ccccc2)NC(=O)[C@H](CCN)NC1=O)[C@@H](C)O` [POLYMYXIN B4] (Heptanoyl-[Dab]T[Dab][Dab][Dab][dF]L[Dab][Dab]T; lactam 4-C), the MIC in the data set with Pseudomonas aeruginosa (ATCC 27853, 18 h) came to 1 µg/mL (≈ 0.851 µM); in the data set with Acinetobacter baumannii (setting [6]), 0.5 µg/mL (≈ 0.425 µM); against Escherichia coli [1] (isolate 14-11, 18 h), 0.5 µg/mL (≈ 0.425 µM); against Escherichia coli [3] (ATCC 25922, 18 h) it was 0.5 µg/mL (≈ 0.425 µM); against Klebsiella pneumoniae [4] (ATCC BAA-2146, 18 h), 0.5 µg/mL (≈ 0.425 µM); in the data set on Klebsiella pneumoniae [5] (setting [7]), 1 µg/mL (≈ 0.851 µM). Also, half-maximal cytotoxicity in data set [2] (CC50 at 72 h) was put at 160 µg/mL (≈ 136 µM).

In the case of `CC[C@H](C)CCCCC(=O)N[C@@H](CCN)C(=O)N[C@H](C(=O)N[C@@H](CCN)C(=O)N[C@H]1CCNC(=O)[C@H]([C@@H](C)O)NC(=O)[C@H](CCN)NC(=O)[C@H](CCN)NC(=O)[C@H]([C@@H](C)CC)NC(=O)[C@@H](CC(C)C)NC(=O)[C@H](CCN)NC1=O)[C@@H](C)O`, the MIC against Pseudomonas aeruginosa (ATCC 27853, 18 h) came to 2 µg/mL (≈ 1.71 µM); in the data set on Acinetobacter baumannii (setting [6]), 1 µg/mL (≈ 0.855 µM); against Escherichia coli [1] (isolate 14-11, 18 h) it was 0.5 µg/mL (≈ 0.428 µM); against Escherichia coli [3] (ATCC 25922, 18 h) it was 1 µg/mL (≈ 0.855 µM); in the data set on Klebsiella pneumoniae [4] (ATCC BAA-2146, 18 h), 1 µg/mL (≈ 0.855 µM); in the data set with Klebsiella pneumoniae [5] (setting [7]), 1 µg/mL (≈ 0.855 µM). Also, in data set [2], half-maximal cytotoxicity (CC50 at 72 h) was put at 176 µg/mL (≈ 150 µM).

In the case of `CC[C@H](C)CCCCC(=O)N[C@@H](CCN)C(=O)N[C@H](C(=O)N[C@@H](CCN)C(=O)N[C@H]1CCNC(=O)[C@H]([C@@H](C)O)NC(=O)[C@H](CCN)NC(=O)[C@H](CCN)NC(=O)[C@H](C(C)C)NC(=O)[C@@H](CC(C)C)NC(=O)[C@H](CCN)NC1=O)[C@@H](C)O` (X1-[Dab]T[Dab][Dab][Dab][dL]V[Dab][Dab]T; lactam 4-C), the MIC against Pseudomonas aeruginosa (ATCC 27853, 18 h) stood at 2 µg/mL (≈ 1.73 µM); in the data set with Acinetobacter baumannii (setting [6]), 0.5 µg/mL (≈ 0.433 µM); with Escherichia coli [1] (isolate 14-11, 18 h), 0.5 µg/mL (≈ 0.433 µM); against Escherichia coli [3] (ATCC 25922, 18 h), 0.5 µg/mL (≈ 0.433 µM); with Klebsiella pneumoniae [4] (ATCC BAA-2146, 18 h) it was 0.5 µg/mL (≈ 0.433 µM); against Klebsiella pneumoniae [5] (setting [7]) it was 1 µg/mL (≈ 0.865 µM). The compound further registered a CC50 at 72 h in data set [2] of 131 µg/mL (≈ 113 µM).

COLISTIN: the MIC against Pseudomonas aeruginosa came to 2 µg/mL; against Acinetobacter baumannii (ATCC 19606 = CIP 70.34 = JCM 6841), 0.5 µg/mL; against Escherichia coli [1] it was 0.5 µg/mL; against Escherichia coli [3] it was 1 µg/mL; against Klebsiella pneumoniae [4], 1 µg/mL; in the data set on Klebsiella pneumoniae [5] it was 1 µg/mL.
